Laboratory results: the EternaBench riboswitch data

System: MS2 coat protein
Assay: apparent Kd, MS2 coat protein; higher = weaker binding; RNA-MaP array; FMN 200 µM where present
How it was run: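 SNAP-549-labelled MS2 coat protein, doubled from 0.7 or 1.5 nM to 3 µM, was titrated over designs transcribed by stalled E. coli RNA polymerase on Illumina sequencing-chip clusters. Titrations were run without and then with constant ligand in 100 mM Tris-HCl pH 7.5, 80 mM KCl, 4 mM MgCl2, BSA, DTT, yeast tRNA and Tween-20. The apparent Kd is the median of filtered per-cluster fits to green signal normalised to red-channel RNA signal and control-cluster median Fmax.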

[1] = designed as: ON switch for flavin mononucleotide, no ligand
[2] = ligand present: flavin mononucleotide, designed as: ON switch for flavin mononucleotide
[3] = designed as: OFF switch for flavin mononucleotide, no ligand
[4] = ligand present: flavin mononucleotide, designed as: OFF switch for flavin mononucleotide

Sequence | apparent Kd [1] | apparent Kd [2] | apparent Kd [3] | apparent Kd [4]
UGGUACAUGGGAGGAUAUGGGUUGAUAACAUGAGGAUCACCCAUGUUAAAUAUGCCUCAUGGCAACUAGAAGGCCCAUGUACCU | 463 nM | 95.1 nM |  | 
CGAGACCUCACAGGAUAUGCUGGACUUUGUCCAGCAGAAGGGUGAAAACAUGAGGAUCACCCAUGUAUGGUCUCCAAAUUUAAA | 182 nM | 13.6 nM |  | 
UUAAAUCGAAACAUGAGGAUCACCCAUGUGUUGUAAUUAAUAUAGGAUAUGUGUAUACUUUUAUAACAGAAGGAUGAUAAUACU | 22.2 nM | 16.9 nM |  | 
UUUUUUUUAGUAAGGAUAUGAUGCAGGAAACUGCGUCAGAAGGUACAUGAGGAUCACCCAUGUUAAUUUUUUUU |  |  | 17.2 nM | 22.4 nM
GACGGACAUGAGGAUCACCCAUGUAGGUUGGCCACAGGAUAUGCAAAACGGCCUGCCGCGGCAGAAGGGUGAGCCC | 39.1 nM | 43.7 nM |  | 
GGGACACAUGAGGAUCACCCAUGUGAGGAUAUGUUAGUUUCGGCCAAAGCCGAAAUUAACAGAAGGCACAUACC |  |  | 36.7 nM | 49 nM
CAUUAAUUCAUUAUAGUUAUUAUACAGGAUAUGUUACAUGAGGAUCACCCAUGUAUUCUUGGUAAACAGAAGGGUAUUUCUAGU |  |  | 7.48 nM | 8.5 nM
UUUACAUGAGGAUCACCCAUGUCUUGCAAGAUGAGUUCUGGUGAGGAUAUACAUGGUAAAGAACUGUAGAAGGCACUGGGUACA | 432 nM | 430 nM |  | 
GGAUAGGACAGAGGAUAUACGUGCUAGAGAUACUAGCAAAAUUUCCUGACAUGAGGAUCACCCAUGUAGAAGGCUGUCCUAUCG |  |  | 7.22 nM | 15.5 nM
UCGACGAAAGUCGAACGAUGUAGCAGAAGGACAUGAGGAUCACCCAUGUCAGCUGUAACAGCCAUGUAGGAUAUGCUACAUCGG |  |  | 4.43 nM | 5.37 nM
CGUAGUUGGUAAGGAUAUCCUACACUGUUCUGACCCGUGCAAGCUACAUGAGGAUCACCCAUGUGGGAGAAGGUGCGUCAACGC |  |  | 18.4 nM | 19.6 nM
GAACUGAAGCAUAGCUUUAGUCGUACAUGAGGAUCACCCAUGUAGGAUAUAGUAGGCAUAGCUUACUAGAAGGAUAGAGUGAUC |  |  | 254 nM | 106 nM
GUCAUGUUAGGAUAUCUGACAUGUGACUUCGGUCACUGUCCAGAGAAGGAACAUGAGGAUCACCCAUGUUGGAC |  |  | 55.6 nM | 63.9 nM
UUGGACGUCGUAGGAUAUGUAGGUUAUUCCUACAUGAGGAUCACCCAUGUUGACAUGGAAGAAGGACAGAAGGACGAUGUCCAU | 184 nM | 4.18 nM |  | 
CUGAGCUGAGGAUAUACAUGAGGAUCACCCAUGUGUUAGAGCUUGCGUACAGGCAGAUGUAGAAGGCAGUUCGG |  |  | 17.4 nM | 49.7 nM
GACGUACAUGAGGAUCACCCAUGUACAAACGUACAAGGAUAUGUGUGGAAACCGUACUAUACAGAAGGUGUUUGUC | 14.3 nM | 14.1 nM |  | 
UAAAUAAUGUAAGGAUAUACAUGAGGAAUUCUCGUAGAAGGUACAUGACAUGAGGAUCACCCAUGUAUCGCUCAGUAGAGCGUA | 152 nM | 311 nM |  | 
UGGUACUAGGGAGGAUAUGGGAAGAUACAUGAGGAUCACCCAUGUUUAAGAAUGCCGAGAGACAACUAGAAGGCCCUAGUACCU | 240 nM | 22.2 nM |  | 
GCACUGGAUGUAGGAUAUCAGGACGAUAAGUCCUGAGAAGGACAUGAGGAUCACCCAUGUCUCAAGAAACCAGUGCAUAAUAUA |  |  | 13 nM | 15.9 nM
GUGGUCAGACAUGAGGAUCACCCAUGUGGAAUAAAUAAGGAGAAGGAUAUGCAAUAUAGGAUAUAGCAGAAGGUUUGGUUGGUG | 95.8 nM | 111 nM |  | 
CUCUUUAGUCAGGAUAUCGUGAGGCUAAUUAUACGAGAAGGGACGACAUGAGGAUCACCCAUGUGGUCUUAGAG |  |  | 17.4 nM | 32.1 nM
UUCCGACAUGAGGAUCACCCAUGUAAGGAUAUGUAUCCUUCGGCCCGAACCAGAGGAAGCAGAAGGUACAGGGA |  |  | 31.3 nM | 20 nM
UUUUUGUCAGGAUAUCGUGCAUACAACGAAAGUUCUAUGUGCGAGAAGGGACAUGAGGAUCACCCAUGUUACGG |  |  | 109 nM | 371 nM
GAGAAGUCAGGAUAUGCAUGGCGGGACUUGCGUCGUGGCGUGCAGAAGGGACAUGAGGAUCACCCAUGUAAAGC |  |  | 45.4 nM | 39.5 nM

Sequence | apparent Kd [1] | apparent Kd [2] | apparent Kd [3] | apparent Kd [4]
GGGAGACAUGAGGAUCACCCAUGUGAAAACGUGGCAGGAUAUCCAUGGAAACCAUACUGUGGAGAAGGGCCUUGUC | 77.9 nM | 40.5 nM |  | 
UGCUAGGACCUAGGAUAUCCUGGGUUGGUGGUGCUUGAUGACCGGACAUGAGGAUCACCCAUGUAGGAGAAGGAGGUUGUUAAG |  |  | 61.2 nM | 100 nM
UGGUACAUGGGAGGAUAUGGGUUGAUAACAUGAGGAUCACCCAUGUUAAAUAAGCCGAGAGGCUACCAGAAGGCCCAUGUACCU | 7.29 nM | 4.99 nM |  | 
UUUGCAUUCCGAGGAUAUUCAUUUAAUGACUUCACAUGAGGAUCACCCAUGUGGCGAUUGCGCCGGGAGAAGGCGGUUUGCUUU | 24.7 nM | 24 nM |  | 
GGUACCAUCACAGGAUAUGCUAUCCUUUGGGUAGCAGAAGGGUGAUAACAUGAGGAUCACCCAUGUGGUACCGGGCGUGAGCCC | 1030 nM | 197 nM |  | 
AUCCGGCGUGUAGGAUAUGGAAAAAAUUAGGAUCCAGAAGGACAUGAGGAUCACCCAUGUACAUGUAAACAGUCAUCACCGGAA |  |  | 33.5 nM | 51.7 nM
GGAUAGGACAGAGGAUAUACGUGCUAGAGAUACUAGCAAAAUUUCCUCACAUGAGGAUCACCCAUGUAGAAGGCUGUCCUAUCA |  |  | 16.7 nM | 380 nM
UUAUGUAUUGUAGGAUAUCAUAAGUUAUGUAUUAUAAUUGAAAUUUUGUUAUGAGAAGGACAUAUACAUGAGGAUCACCCAUGU |  |  | 16.6 nM | 14 nM
UGUGCCUCGAGAGGAUAUUACAUGAGGAUCACCCAUGUAACAGAGGUGGAAACACCUCUGAAAUGUAAGAAGGCUCGAGGCACA |  |  | 19.1 nM | 29.6 nM
CUUUCGUGAGGAUAUCAGUAGUAAAAAAAUAAAAUUACUACUGAGAAGGCACAUGAGGAUCACCCAUGUUCCUC |  |  | 21.8 nM | 143 nM
UAAAUUAUCAAGAAGGCUAACAUGAGGAUCACCCAUGUUGUACAUGGAUAUAGAGGAUAUUGCUAAUAAUUAUUUAUCAUAAUU |  |  | 15.3 nM | 14.8 nM
UUGUUGUAUGUAGGAUAUGCAUAUUAUUAUUGUGCAGAAGGACAUGAGGAUCACCCAUGUAUAUUAUUAUUAUAUAUUAUAUAU |  |  | 35.3 nM | 54.3 nM
AAUUACAUGUAGAAGGUACUAACAUAAGUGUUGUAAGGAUAUACCAAUUUAUUAGUUUUAAAGAUACAUGAGGAUCACCCAUGU | 12.5 nM | 8.22 nM |  | 
UGAUAACAUGUAGGAUAUGCAGCAUUGACCACUGCAGAAGGACAUGAGGAUCACCCAUGUACCGAUACUAUGGGAUCACGCAAU |  |  | 24.3 nM | 87.4 nM
AGGAUCUCAGUCAGGAUAUGUGUCUUCAAAGUACGGCAGAAGGGACAUGAGGAUCACCCAUGUUAGCCACCUUU |  |  | 26.6 nM | 69.1 nM
GGAUUUUCUGAGGAUAUUGCAUCACCCGAUUUAUAAGAAGGCAGAACAUGAGGAUCACCCAUGUGGGUCUCCAG |  |  | 28.6 nM | 58 nM
UCCCGAAGGCGGGCCGACCAUACAUGAGGAUCACCCAUGUCGAGAAGGUGCUCACGGGUGGGUGGCAAGGAUAUCGGGUCGGAU | 93.8 nM | 42.3 nM |  | 
GUCUGAUUGUAGAAGGUACUUAAUACUCAUGUAACAUGAGGAUCACCCAUGUAUCAUCAAUAUUGUAAGGAUAUACAAAUCUCA | 150 nM | 28.4 nM |  | 
CCGGAAACGGGUAGCCUGACAUGAGGAUCACCCAUGUGAUCAGAGGAUAUGGAUCCUAAUUGGAUCCAGAAGGCUGUUGGCUAC | 73.4 nM | 27.5 nM |  | 
AUGACAGGCAAAGCGCAACGGCAAACAUGAGGAUCACCCAUGUAGGAUAUGCUACACAAAGUGUAGCAGAAGGACAUACGACGA |  |  | 36.4 nM | 75.2 nM
AUUAGUAUCUAGGAUAUCUAGUACAUAGUAUCUAGAGAAGGAGAUACAUGAGGAUCACCCAUGUUCUGUGAUCU |  |  | 204 nM | 44.4 nM
AAAAAGCGAGGAUAUACAUAGCUAAGACGUGUGAGCGAAAAACAUGAGGAUCACCCAUGUAGAAGGCGCAAAAA |  |  | 18 nM | 17.9 nM
ACUGGGCGCCGACCCAUGUCUAUGGAGGAUAUUACUGCCGGUAUCUCACAUGAGGAUCACCCAUGUAAGAAGGCCAUAAACACC |  |  | 19.5 nM | 221 nM
GAAAUAAUGUAAGGAUAUACAUGAGGAUUUCUCGUAGAAGGUACAAGACAUGAGGAUCACCCAUGUGUCGCUCCGUAGAGCGUA | 308 nM | 299 nM |  | 
